Source: ChEMBL document CHEMBL4840303, “Design, synthesis, biological evaluation and pharmacophore model analysis of novel tetrahydropyrrolo[3,4-c]pyrazol derivatives as potential TRKs inhibitors” (Eur J Med Chem, 2021)

What was measured:
[1] = biological target: CYP3A4 (Homo sapiens, UniProt P08684); assay: Inhibition of CYP3A4 in human liver microsomes at 10 uM preincubated for 10 mins followed by addition of NADPH and measured after 15 mins by LC-MS/MS analysis; type: ADME
Method in brief: (§1)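 Pooled human liver microsomes (0.253 mg/mL) with test compound at 10 µM and probe substrates: phenacetin (CYP1A2), diclofenac (CYP2C9), S-mephenytoin (CYP2C19), dextromethorphan (CYP2D6), midazolam (CYP3A4). 10 min preincubation at 37 °C, NADPH-regenerating system added, 15 min at 37 °C. Stopped with cold acetonitrile containing tolbutamide/labetalol internal standards, centrifuged, supernatant read by LC-MS/MS; % inhibition.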

[2] = biological target: Serine/threonine-protein kinase TBK1 (Homo sapiens) (UniProt Q9UHD2); assay: Inhibition of recombinant GST-tagged full length human TBK1 expressed in baculovirus expression system at 1 uM measured by select screen assay relative to control
Serine/threonine-protein kinase TBK1 (Homo sapiens), sequence (Q9UHD2 whole entry): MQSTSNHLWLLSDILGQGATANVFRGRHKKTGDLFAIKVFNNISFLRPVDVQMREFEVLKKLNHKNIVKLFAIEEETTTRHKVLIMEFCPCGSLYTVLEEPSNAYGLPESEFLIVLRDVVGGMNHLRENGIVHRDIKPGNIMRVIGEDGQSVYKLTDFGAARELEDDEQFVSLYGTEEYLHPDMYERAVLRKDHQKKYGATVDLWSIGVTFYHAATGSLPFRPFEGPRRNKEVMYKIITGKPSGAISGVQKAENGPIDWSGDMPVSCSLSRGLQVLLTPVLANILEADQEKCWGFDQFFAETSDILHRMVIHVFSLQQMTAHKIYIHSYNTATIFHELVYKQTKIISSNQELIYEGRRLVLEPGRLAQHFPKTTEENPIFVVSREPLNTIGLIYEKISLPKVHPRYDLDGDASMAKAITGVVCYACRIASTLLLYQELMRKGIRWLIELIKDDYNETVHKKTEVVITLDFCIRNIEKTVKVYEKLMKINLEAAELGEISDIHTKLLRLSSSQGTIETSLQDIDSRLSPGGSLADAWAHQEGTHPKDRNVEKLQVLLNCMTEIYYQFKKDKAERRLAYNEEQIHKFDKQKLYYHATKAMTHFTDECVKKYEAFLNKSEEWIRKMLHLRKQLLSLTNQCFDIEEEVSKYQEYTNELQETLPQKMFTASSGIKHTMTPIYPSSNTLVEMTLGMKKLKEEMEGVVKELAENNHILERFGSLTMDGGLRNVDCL
Method in brief: (§2)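 Single-concentration profiling at 1.0 µM in a 28-kinase SelectScreen panel; percent inhibition reported.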

[3] = test system: KM12; assay: Cell cycle arrest in human KM12 cells assessed as accumulation of cells at less G1 phase at 250 nM measured after 48 hrs by AnnexinV-FITC/PI staining based flowcytometry method relative to control; type: functional
[4] = test system: KM12; assay: Induction of apoptosis in human KM12 cells assessed as early apoptotic cells at 125 nM measured after 48 hrs by AnnexinV-FITC/PI staining based flowcytometry assay relative to control; type: functional
Method in brief: (§3)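 They were detached with trypsin, washed twice in PBS, and 10^5 cells were suspended in Annexin V binding buffer. Cells were stained with FITC-Annexin V and PI for 10 min at room temperature in the dark, diluted with PBS and analysed by flow cytometry.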

[5] = biological target: CYP2D6 (Homo sapiens, UniProt P10635); assay: Inhibition of CYP2D6 in human liver microsomes at 10 uM preincubated for 10 mins followed by addition of NADPH and measured after 15 mins by LC-MS/MS analysis; type: ADME; settings: time 25 min; method in brief: as §1
CYP2D6, sequence (P10635 whole entry): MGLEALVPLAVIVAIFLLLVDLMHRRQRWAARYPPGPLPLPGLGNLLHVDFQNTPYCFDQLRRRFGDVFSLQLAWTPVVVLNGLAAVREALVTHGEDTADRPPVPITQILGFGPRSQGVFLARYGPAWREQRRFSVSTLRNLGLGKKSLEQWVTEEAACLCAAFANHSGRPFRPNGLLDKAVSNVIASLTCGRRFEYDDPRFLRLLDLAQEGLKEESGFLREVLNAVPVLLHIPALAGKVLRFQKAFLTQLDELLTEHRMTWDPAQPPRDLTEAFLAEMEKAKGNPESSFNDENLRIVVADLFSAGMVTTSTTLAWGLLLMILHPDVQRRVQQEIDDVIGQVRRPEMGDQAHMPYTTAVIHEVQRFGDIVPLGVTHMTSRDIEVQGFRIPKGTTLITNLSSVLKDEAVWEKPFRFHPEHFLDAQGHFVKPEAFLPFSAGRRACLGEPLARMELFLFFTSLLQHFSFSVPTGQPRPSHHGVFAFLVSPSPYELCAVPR

[6] = biological target: Hepatocyte growth factor receptor (Homo sapiens) (UniProt P08581); assay: Inhibition of recombinant His-tagged human MET expressed in baculovirus expression system at 1 uM measured by select screen assay relative to control; method in brief: as §2
Hepatocyte growth factor receptor (Homo sapiens), sequence (P08581 whole entry): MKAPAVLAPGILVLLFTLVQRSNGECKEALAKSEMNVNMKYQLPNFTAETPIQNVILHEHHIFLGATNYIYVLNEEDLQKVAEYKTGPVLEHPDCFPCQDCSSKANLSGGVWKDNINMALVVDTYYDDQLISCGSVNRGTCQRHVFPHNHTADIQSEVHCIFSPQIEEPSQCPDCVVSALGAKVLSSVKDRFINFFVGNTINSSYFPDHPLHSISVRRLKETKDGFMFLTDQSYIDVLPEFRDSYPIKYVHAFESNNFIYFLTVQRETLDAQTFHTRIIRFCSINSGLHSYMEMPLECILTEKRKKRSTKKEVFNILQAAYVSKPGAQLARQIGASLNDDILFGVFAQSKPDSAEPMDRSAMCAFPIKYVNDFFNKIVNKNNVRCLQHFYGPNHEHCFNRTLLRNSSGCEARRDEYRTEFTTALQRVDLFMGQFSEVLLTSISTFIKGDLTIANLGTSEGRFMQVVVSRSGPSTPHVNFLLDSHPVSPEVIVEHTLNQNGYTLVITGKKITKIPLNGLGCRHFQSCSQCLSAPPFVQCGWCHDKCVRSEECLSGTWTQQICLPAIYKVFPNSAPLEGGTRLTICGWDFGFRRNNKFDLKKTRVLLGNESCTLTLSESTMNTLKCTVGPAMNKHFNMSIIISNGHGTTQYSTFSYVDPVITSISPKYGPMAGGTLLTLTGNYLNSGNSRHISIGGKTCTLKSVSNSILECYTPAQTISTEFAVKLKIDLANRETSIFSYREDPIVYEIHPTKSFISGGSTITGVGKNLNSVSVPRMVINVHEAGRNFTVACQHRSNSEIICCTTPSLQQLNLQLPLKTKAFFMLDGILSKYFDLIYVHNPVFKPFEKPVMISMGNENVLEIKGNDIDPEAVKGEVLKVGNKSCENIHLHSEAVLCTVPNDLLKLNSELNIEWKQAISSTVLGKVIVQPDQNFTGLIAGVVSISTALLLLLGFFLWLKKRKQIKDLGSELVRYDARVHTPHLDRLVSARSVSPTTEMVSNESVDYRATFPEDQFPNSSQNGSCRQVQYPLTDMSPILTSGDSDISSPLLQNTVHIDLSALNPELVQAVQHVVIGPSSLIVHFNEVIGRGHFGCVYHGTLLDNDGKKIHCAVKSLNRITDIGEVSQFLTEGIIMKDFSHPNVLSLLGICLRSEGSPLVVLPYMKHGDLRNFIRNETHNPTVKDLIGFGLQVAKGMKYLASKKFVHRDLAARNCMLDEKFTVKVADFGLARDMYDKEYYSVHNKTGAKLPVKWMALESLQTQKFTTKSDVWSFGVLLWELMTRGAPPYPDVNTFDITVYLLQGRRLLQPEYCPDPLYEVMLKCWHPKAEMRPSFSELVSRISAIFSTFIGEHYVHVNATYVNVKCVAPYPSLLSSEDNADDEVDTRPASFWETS

[7] = biological target: RAC-alpha serine/threonine-protein kinase (Homo sapiens) (UniProt P31749); assay: Inhibition of recombinant His-tagged human full length AKT1 expressed in baculovirus expression system at 1 uM measured by select screen assay relative to control; method in brief: as §2
RAC-alpha serine/threonine-protein kinase (Homo sapiens), sequence (P31749 whole entry): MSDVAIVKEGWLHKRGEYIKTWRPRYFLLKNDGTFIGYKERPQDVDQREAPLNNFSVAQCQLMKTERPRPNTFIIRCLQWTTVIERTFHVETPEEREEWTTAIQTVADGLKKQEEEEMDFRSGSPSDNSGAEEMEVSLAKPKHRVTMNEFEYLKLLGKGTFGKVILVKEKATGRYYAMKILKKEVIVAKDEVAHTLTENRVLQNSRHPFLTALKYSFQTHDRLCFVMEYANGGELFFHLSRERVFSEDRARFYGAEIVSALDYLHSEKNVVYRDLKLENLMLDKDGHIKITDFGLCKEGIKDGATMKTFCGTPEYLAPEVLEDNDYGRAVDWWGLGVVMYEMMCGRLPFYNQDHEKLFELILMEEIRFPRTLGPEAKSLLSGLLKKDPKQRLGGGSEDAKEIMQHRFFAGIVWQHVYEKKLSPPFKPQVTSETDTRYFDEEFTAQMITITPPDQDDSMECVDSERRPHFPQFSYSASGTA

[8] = test system: KM12; assay: Cell cycle arrest in human KM12 cells assessed as accumulation of cells at S phase at 125 nM measured after 48 hrs by AnnexinV-FITC/PI staining based flowcytometry method relative to control; type: functional
[9] = test system: KM12; assay: Cell cycle arrest in human KM12 cells assessed as accumulation of cells at S phase at 1000 nM measured after 48 hrs by AnnexinV-FITC/PI staining based flowcytometry method relative to control; type: functional
[10] = test system: KM12; assay: Cell cycle arrest in human KM12 cells assessed as accumulation of cells at less G1 phase at 125 nM measured after 48 hrs by AnnexinV-FITC/PI staining based flowcytometry method relative to control; type: functional
[11] = test system: KM12; assay: Induction of apoptosis in human KM12 cells assessed as early apoptotic cells at 1000 nM measured after 48 hrs by AnnexinV-FITC/PI staining based flowcytometry assay relative to control; type: functional; method in brief: as §3
[12] = biological target: AMP-activated protein kinase, AMPK (Homo sapiens) (UniProt P54646+O43741+P54619+Q9UGJ0+Q9Y478+Q13131+Q9UGI9); assay: Inhibition of recombinant GST-tagged His-tagged full length human AMPK expressed in baculovirus expression system at 1 uM measured by select screen assay; method in brief: as §2
[13] = test system: KM12; assay: Induction of apoptosis in human KM12 cells assessed as early apoptotic cells at 500 nM measured after 48 hrs by AnnexinV-FITC/PI staining based flowcytometry assay relative to control; type: functional; method in brief: as §3
[14] = test system: KM12; assay: Induction of apoptosis in human KM12 cells assessed as necrotic cells at 1000 nM measured after 48 hrs by AnnexinV-FITC/PI staining based flowcytometry assay relative to control; type: functional; method in brief: as §3
[15] = Clearance in Sprague dawley rat at 1 mg/kg, iv; type: ADME, organism-based; settings: in vivo
Method in brief: (§4)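 Blood was collected into heparin tubes at specified time points and centrifuged at once (4 °C, 4000 rpm, 20 min). Plasma levels were quantified by LC-MS/MS. Parameters came from noncompartmental analysis.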

[16] = test system: KM12; assay: Cell cycle arrest in human KM12 cells assessed as accumulation of cells at S phase at 500 nM measured after 48 hrs by AnnexinV-FITC/PI staining based flowcytometry method relative to control; type: functional
[17] = test system: KM12; assay: Induction of apoptosis in human KM12 cells assessed as early apoptotic cells at 62.5 nM measured after 48 hrs by AnnexinV-FITC/PI staining based flowcytometry assay relative to control; type: functional; method in brief: as §3
[18] = test system: THLE-2; assay: cells; settings: Homo sapiens, THLE-2, 72 h
[19] = Stability in human plasma assessed as half life incubated for 0 mins by LC-MS/MS analysis; type: ADME, cell-free
Method in brief: (§5)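 Pooled frozen human plasma thawed at 37 °C, centrifuged to remove clots, pH adjusted to 7.4 if required. Spiked to 2 µM final (from 100 µM dosing solution), in duplicate, incubated at 37 °C in a water bath. Sampled at 0, 10, 30, 60 and 120 min, quenched with acetonitrile stop solution containing internal standards, centrifuged, and supernatant analysed by LC-MS/MS for percent remaining.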

[20] = biological target: High affinity nerve growth factor receptor (Homo sapiens, UniProt P04629); assay: Inhibition of N-terminal GST-tagged human TRKA (436 to 790 residues) expressed in baculovirus infected Sf21 cells using TK as substrate in presence of ATP measured after 30 mins by HTRF assay
High affinity nerve growth factor receptor, sequence (P04629 whole entry, the tested form may be a part): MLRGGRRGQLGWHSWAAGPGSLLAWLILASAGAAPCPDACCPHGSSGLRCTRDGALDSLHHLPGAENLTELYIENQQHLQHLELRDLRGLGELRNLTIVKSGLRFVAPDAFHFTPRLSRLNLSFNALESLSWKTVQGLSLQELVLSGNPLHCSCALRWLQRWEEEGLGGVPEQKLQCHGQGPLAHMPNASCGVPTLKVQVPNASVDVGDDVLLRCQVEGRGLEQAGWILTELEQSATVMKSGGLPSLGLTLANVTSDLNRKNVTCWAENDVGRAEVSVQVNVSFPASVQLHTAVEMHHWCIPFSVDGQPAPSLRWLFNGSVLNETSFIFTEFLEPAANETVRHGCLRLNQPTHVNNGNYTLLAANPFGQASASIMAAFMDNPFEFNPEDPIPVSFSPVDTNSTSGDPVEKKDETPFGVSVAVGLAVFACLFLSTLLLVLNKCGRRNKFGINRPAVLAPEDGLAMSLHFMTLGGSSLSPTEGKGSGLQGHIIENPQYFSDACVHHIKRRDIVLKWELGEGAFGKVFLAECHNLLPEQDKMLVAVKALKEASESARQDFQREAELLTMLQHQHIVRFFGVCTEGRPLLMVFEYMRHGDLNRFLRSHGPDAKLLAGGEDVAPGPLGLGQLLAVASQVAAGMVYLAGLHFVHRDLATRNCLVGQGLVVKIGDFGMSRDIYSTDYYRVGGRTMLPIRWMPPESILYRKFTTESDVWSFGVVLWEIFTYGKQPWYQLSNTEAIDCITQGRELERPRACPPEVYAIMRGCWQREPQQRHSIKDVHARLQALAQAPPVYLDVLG

[21] = Half life in Sprague dawley rat at 1 mg/kg, iv; type: ADME, organism-based; settings: in vivo; method in brief: as §4
[22] = test system: KM12; assay: Induction of apoptosis in human KM12 cells assessed as necrotic cells at 62.5 nM measured after 48 hrs by AnnexinV-FITC/PI staining based flowcytometry assay relative to control; type: functional
Method in brief: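 10^5 cells in Annexin V binding buffer stained with FITC-Annexin V and PI for 10 min at room temperature in the dark, diluted with PBS and analysed by flow cytometry (FITC 494/518 nm, PI 535/617 nm).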

[23] = test system: KM12; assay: Induction of apoptosis in human KM12 cells assessed as late apoptotic cells at 125 nM measured after 48 hrs by AnnexinV-FITC/PI staining based flowcytometry assay relative to control; type: functional; method in brief: as §3
[24] = Clearance in human liver assessed as half life at 100 uM measured after 60 mins by LC-MS/MS analysis; type: ADME, Microsome; settings: microsomes, 1 h
Method in brief: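 Pooled human liver microsomes were diluted to 0.59 mg/mL (working solution) in 100 mM potassium phosphate buffer and pre-warmed at 37 °C. Compound was added from a 100 µM working solution, with NADPH cofactor prepared in 10 mM MgCl2. Incubation ran at 37 °C for 60 min. Aliquots were quenched at 5, 15, 30, 45 and 60 min. A control without NADPH was run in buffer. Samples were analysed by LC-MS/MS.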

[25] = Stability in human plasma assessed as compound remaining incubated for 30 mins by LC-MS/MS analysis; type: ADME, cell-free; settings: read-out: Stability; method in brief: as §5
[26] = Stability in human plasma assessed as compound remaining incubated for 120 mins by LC-MS/MS analysis; type: ADME, cell-free; settings: read-out: Stability; method in brief: as §5

CYP3A4, sequence (P08684 whole entry): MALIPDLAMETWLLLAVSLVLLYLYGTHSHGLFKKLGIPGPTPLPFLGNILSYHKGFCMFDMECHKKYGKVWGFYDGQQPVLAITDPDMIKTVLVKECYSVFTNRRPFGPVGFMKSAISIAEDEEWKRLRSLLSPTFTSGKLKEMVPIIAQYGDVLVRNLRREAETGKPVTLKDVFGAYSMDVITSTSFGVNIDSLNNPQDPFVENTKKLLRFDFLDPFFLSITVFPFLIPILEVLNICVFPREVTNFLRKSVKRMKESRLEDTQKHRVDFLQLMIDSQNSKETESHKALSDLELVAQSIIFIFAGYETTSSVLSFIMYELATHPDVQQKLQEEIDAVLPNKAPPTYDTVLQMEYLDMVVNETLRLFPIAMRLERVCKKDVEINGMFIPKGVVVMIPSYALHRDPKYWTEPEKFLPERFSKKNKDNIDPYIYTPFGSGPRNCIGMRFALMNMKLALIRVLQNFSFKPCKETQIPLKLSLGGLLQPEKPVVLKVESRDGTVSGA

CN1CCN(c2ccc(C(=O)Nc3n[nH]c4c3CN(Cc3cc(F)cc(F)c3)C4(C)C)cc2)CC1
inhibition at 0.25 h, 10 µM [1]: 6.4% | inhibition [2]: 7% | Activity [3]: 5.86% | Activity [4]: 18.15% | inhibition at 0.25 h, 10 µM [5]: 0% | inhibition [6]: 6% | inhibition [7]: 2% | Activity [8]: 21.5% | Activity [9]: 7.22% | Activity [10]: 7.36% | Activity [11]: 36.3% | inhibition [12]: 53% | Activity [13]: 35.84% | Activity [14]: 0.04% | clearance [15]: 8.08 mL/min/kg | Activity [16]: 6.56% | Activity [17]: 19.55% | IC50 [18]: > 100000 nM | half-life [19]: > 4.82 h | IC50 [20]: 17 nM | half-life [21]: 1.51 h | Activity [22]: 0.03% | Activity [23]: 18.23% | CLH [24]: 42.1 µL/min/mg | remaining at 0.5 h [25]: 95.7% | remaining at 2 h [26]: 101%
